Experimental data: ChEMBL document CHEMBL1146537, “Diterpenoids from Tetraclinis articulata that inhibit various human leukocyte functions” (J Nat Prod, 2003)

test system: not listed separately; assay: Cytotoxicity against human neutrophils up to 10 uM by MTT assay; format: cell-based; conditions: neutrophil

Row | SMILES | Activity
1 | C=C[C@@]1(C)CC[C@H]2[C@](O)(CC[C@@H]3[C@]2(C)CCC[C@@]3(C)C=O)C1 | Non-toxic
2 | C=C[C@@]1(C)CC[C@H]2[C@](O)(CC[C@H]3[C@](C)(COC(C)=O)CCC[C@@]32C)C1 | Non-toxic
3 | C=C[C@@]1(C)CC[C@H]2[C@](O)(CC[C@H]3[C@](C)(CO)CCC[C@@]32C)C1 | Non-toxic

test system: Neutrophil; assay: Inhibition of cytochalasin B and fMLP-stimulated human neutrophil degranulation assessed as inhibition of elastase release at 10 uM preincubated for 5 mins measured after 20 mins; format: functional; conditions: not given
How it was run: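 Neutrophils (2.5×10^6/mL) preincubated 5 min with compound or vehicle, then cytochalasin B (10 μM) + fMLP (10 nM), 10 min, 37 °C. Supernatant after 1200g spin at 4 °C, 10 min, reacted with Boc-L-alanine p-nitrophenyl ester (200 μM) 20 min, 37 °C; p-nitrophenol read at 414 nm. Direct enzyme inhibition checked by 5 min compound preincubation with stimulated supernatant before substrate.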

Row | SMILES | inhibition at 10 µM [%]
4 | C=C[C@@]1(C)CC[C@H]2[C@](O)(CC[C@@H]3[C@]2(C)CCC[C@@]3(C)C=O)C1 | 17.8
5 | C=C[C@@]1(C)CC[C@H]2[C@](O)(CC[C@H]3[C@](C)(COC(C)=O)CCC[C@@]32C)C1 | 33.5
6 | C=C[C@@]1(C)CC[C@H]2[C@](O)(CC[C@H]3[C@](C)(CO)CCC[C@@]32C)C1 | 24.1

test system: Neutrophil; assay: Inhibition of cytochalasin B and fMLP-stimulated human neutrophil degranulation assessed as inhibition of myeloperoxidase release at 10 uM preincubated for 5 mins; format: functional; conditions: not given
How it was run: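 Neutrophils (2.5×10^6 cells/mL) preincubated 5 min at 37 °C with compound in ethanol (ethanol alone for controls). Then stimulated 10 min at 37 °C with cytochalasin B (10 μM) plus fMLP (10 nM).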

Row | SMILES | inhibition at 10 µM [%]
7 | C=C[C@@]1(C)CC[C@H]2[C@](O)(CC[C@@H]3[C@]2(C)CCC[C@@]3(C)C=O)C1 | 47.8
8 | C=C[C@@]1(C)CC[C@H]2[C@](O)(CC[C@H]3[C@](C)(COC(C)=O)CCC[C@@]32C)C1 | 55.4
9 | C=C[C@@]1(C)CC[C@H]2[C@](O)(CC[C@H]3[C@](C)(CO)CCC[C@@]32C)C1 | 46.7

test system: Neutrophil; assay: Inhibition of TPA-induced chemiluminescence response in human neutrophils at 10 uM after 7 mins; format: functional; conditions: not given
How it was run: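 Neutrophils (2.5×10^6/mL) with luminol (40 μM), stimulated by TPA (1 μM); light output counted after 7 min, chosen as time of maximal production.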

Row | SMILES | inhibition at 10 µM [%]
10 | C=C[C@@]1(C)CC[C@H]2[C@](O)(CC[C@@H]3[C@]2(C)CCC[C@@]3(C)C=O)C1 | 30.5
11 | C=C[C@@]1(C)CC[C@H]2[C@](O)(CC[C@H]3[C@](C)(COC(C)=O)CCC[C@@]32C)C1 | 6.5
12 | C=C[C@@]1(C)CC[C@H]2[C@](O)(CC[C@H]3[C@](C)(CO)CCC[C@@]32C)C1 | 1.8
